# Test results from ChEMBL document CHEMBL2169882, “Exploration of novel 3-substituted azetidine derivatives as triple reuptake inhibitors” (J Med Chem, 2012).
# The source made the active and inactive calls. The calls are words filed in the database; no cut-off is given here.
# Key:
# [1] = target: T1, Sodium-dependent dopamine transporter (Homo sapiens, UniProt Q01959); details: HEK293, at 0.1 µM
# [2] = target: T2, Sodium-dependent noradrenaline transporter (Homo sapiens, UniProt P23975); details: HEK293, at 0.1 µM
# [3] = target: T3, Sodium-dependent serotonin transporter (Homo sapiens, UniProt P31645); details: HEK293, at 0.1 µM
# Target sequence in this assay (P31645 whole entry, looked up): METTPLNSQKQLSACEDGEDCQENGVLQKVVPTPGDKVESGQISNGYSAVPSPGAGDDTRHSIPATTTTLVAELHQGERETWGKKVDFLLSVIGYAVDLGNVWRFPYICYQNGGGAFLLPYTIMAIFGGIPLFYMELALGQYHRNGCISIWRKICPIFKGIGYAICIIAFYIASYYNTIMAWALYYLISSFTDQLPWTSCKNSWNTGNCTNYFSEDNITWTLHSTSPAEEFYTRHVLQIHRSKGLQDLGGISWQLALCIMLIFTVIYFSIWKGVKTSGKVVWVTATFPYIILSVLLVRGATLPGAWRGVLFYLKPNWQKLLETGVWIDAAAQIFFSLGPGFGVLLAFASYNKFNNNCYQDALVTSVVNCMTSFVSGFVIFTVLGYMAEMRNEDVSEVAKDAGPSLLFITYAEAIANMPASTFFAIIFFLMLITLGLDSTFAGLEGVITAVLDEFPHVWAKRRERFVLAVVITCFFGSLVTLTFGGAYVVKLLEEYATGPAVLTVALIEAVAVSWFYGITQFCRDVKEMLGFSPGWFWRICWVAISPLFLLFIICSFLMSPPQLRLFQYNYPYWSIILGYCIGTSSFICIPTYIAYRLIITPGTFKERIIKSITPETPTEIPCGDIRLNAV
# [4] = target: T2, Sodium-dependent noradrenaline transporter; type: cell-based, HEK293
# [5] = target: T3, Sodium-dependent serotonin transporter; type: cell-based, HEK293
# Target sequence in this assay (P31645 whole entry): as the sequence (P31645 whole entry, looked up) above
# [6] = target: T1, Sodium-dependent dopamine transporter; type: cell-based, HEK293
# Mus musculus [7] = assay: Antidepressant activity in ICR mouse assessed as reduction in immobility time at 10 mg/kg, iv after 0.5 hrs by forced swimming test; type: functional, organism-based; parameters: dose 10 mg/kg
# How it was run: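 ICR mice; forced swimming test following Porsolt's method. Intravenous dosing 0.5 h before the test at 2.5, 5.0 and 10.0 mg/kg. Read-out was immobility time, compared with vehicle-treated mice.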
# CYP3A4 = CYP3A4 (Homo sapiens, UniProt P08684); assay: Inhibition of human recombinant CYP3A4 at 10 uM after 5 mins by fluorescence assay
# How it was run: (§1)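 Single-point screen at 10 μM against human CYP2D6 or CYP3A4, using a VIVID CYP enzyme kit. Results were expressed as percentage inhibition.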
# CYP2D6 = CYP2D6 (Homo sapiens, UniProt P10635); assay: Inhibition of human recombinant CYP2D6 at 10 uM after 5 mins by fluorescence assay
# How it was run: as §1
# Liver microsomes = assay: Stability in human liver microsomes assessed as compound remaining at 1 uM after 0.5 hrs by BD Gentest assay; type: ADME, Microsome
# Rattus norvegicus [8] = assay: Oral bioavailability in Sprague-Dawley rat at 2 mg/kg; type: ADME, organism-based; details: in vivo
# [9] = Mean residence time ( 0 to t ) in Sprague-Dawley rat at 1 mg/kg, iv; type: ADME, organism-based; parameters: dose 1 mg/kg, route intravenous; details: in vivo
# Rattus norvegicus [10] = assay: Apparent volume of distribution during terminal phase in Sprague-Dawley rat at 1 mg/kg, iv; type: ADME, organism-based; parameters: dose 1 mg/kg, route intravenous; details: in vivo
# [11] = Mean residence time ( 0 to t ) in Sprague-Dawley rat at 2 mg/kg, po; type: ADME, organism-based; parameters: dose 2 mg/kg, route oral; details: in vivo
# [12] = Apparent volume of distribution during terminal phase in Sprague-Dawley rat at 2 mg/kg, po; type: ADME, organism-based; parameters: dose 2 mg/kg, route oral; details: in vivo, read-out: Vz/F
# [13] = Apparent oral clearance in Sprague-Dawley rat at 1 mg/kg, iv; type: ADME, organism-based; parameters: dose 1 mg/kg; details: in vivo
# [14] = Apparent oral clearance in Sprague-Dawley rat at 2 mg/kg, po; type: ADME, organism-based; parameters: dose 2 mg/kg, route oral; details: in vivo
# Rattus norvegicus [15] = assay: AUC (infinity) in Sprague-Dawley rat at 2 mg/kg, po; type: ADME, organism-based, Plasma; parameters: time infinity, dose 2 mg/kg, route oral; details: in vivo
# Rattus norvegicus [16] = assay: AUC (infinity) in Sprague-Dawley rat at 1 mg/kg, iv; type: ADME, organism-based, Plasma; parameters: time infinity, dose 1 mg/kg, route intravenous; details: in vivo
# [17] = AUC (all) in Sprague-Dawley rat at 1 mg/kg, iv; type: ADME, organism-based; parameters: dose 1 mg/kg, route intravenous; details: plasma
# [18] = AUC (all) in Sprague-Dawley rat at 2 mg/kg, po; type: ADME, organism-based; parameters: dose 2 mg/kg, route oral; details: plasma
# [19] = Terminal half life in Sprague-Dawley rat at 1 mg/kg, iv; type: ADME, organism-based; parameters: dose 1 mg/kg, route intravenous; details: in vivo, read-out: beta t1/2 (converted)
# [20] = Terminal half life in Sprague-Dawley rat at 2 mg/kg, po; type: ADME, organism-based; parameters: dose 2 mg/kg, route oral; details: in vivo, read-out: beta t1/2 (converted)
# [21] = Cmax in Sprague-Dawley rat at 1 mg/kg, iv; type: ADME, organism-based; parameters: dose 1 mg/kg, route intravenous; details: in vivo
# [22] = Tmax in Sprague-Dawley rat at 2 mg/kg, po; type: ADME, organism-based; parameters: dose 2 mg/kg, route oral; details: in vivo
# [23] = Cmax in Sprague-Dawley rat at 2 mg/kg, po; type: ADME, organism-based; parameters: dose 2 mg/kg, route oral; details: in vivo
# [24] = Ratio of drug level from brain to plasma in ICR mouse at 10 mg/kg, ip from 30 mins to 3 hrs by LC-MS/MS analysis; type: ADME, organism-based; parameters: dose 10 mg/kg, route intraperitoneal; details: read-out: BPR
# [25] = target: Voltage-gated inwardly rectifying potassium channel KCNH2 (Homo sapiens, UniProt Q12809); assay: Inhibition of human ERG expressed in CHOK1 cells by patch clamp technique; type: cell-based, CHO-K1
# Mus musculus [26] = assay: Antidepressant activity in po dosed ICR mouse assessed as reduction in immobility time dosed 0.5 hrs before forced swimming test; type: functional, organism-based
# How it was run: (§2)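 ICR mice were tested in the Porsolt forced swimming test with a 30 min pretreatment. Doses were 2.5, 5.0 and 10.0 mg/kg IV or 10, 20 and 40 mg/kg PO. Read-out was immobility time, compared with vehicle. Venlafaxine was the positive control.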
# Mus musculus [27] = assay: Antidepressant activity in iv dosed ICR mouse assessed as reduction in immobility time dosed 0.5 hrs before forced swimming test; type: functional, organism-based
# How it was run: as §2
# T1 sequence (Q01959 whole entry): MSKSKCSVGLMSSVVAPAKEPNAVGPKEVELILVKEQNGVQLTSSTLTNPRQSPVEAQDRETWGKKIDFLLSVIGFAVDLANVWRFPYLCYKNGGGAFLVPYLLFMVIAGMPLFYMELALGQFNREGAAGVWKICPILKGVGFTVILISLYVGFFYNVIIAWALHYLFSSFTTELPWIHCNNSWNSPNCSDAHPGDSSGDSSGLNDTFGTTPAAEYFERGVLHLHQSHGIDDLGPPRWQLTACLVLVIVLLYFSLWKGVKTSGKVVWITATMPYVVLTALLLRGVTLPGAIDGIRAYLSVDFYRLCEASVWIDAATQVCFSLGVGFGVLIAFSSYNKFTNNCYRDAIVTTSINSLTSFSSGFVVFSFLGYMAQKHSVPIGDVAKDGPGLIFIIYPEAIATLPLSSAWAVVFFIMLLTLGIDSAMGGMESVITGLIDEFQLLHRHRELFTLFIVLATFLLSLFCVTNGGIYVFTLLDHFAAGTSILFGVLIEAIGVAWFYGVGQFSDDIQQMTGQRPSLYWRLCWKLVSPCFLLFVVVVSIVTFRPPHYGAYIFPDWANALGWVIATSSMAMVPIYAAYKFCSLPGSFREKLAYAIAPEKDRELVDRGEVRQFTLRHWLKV
# T2 sequence (P23975 whole entry): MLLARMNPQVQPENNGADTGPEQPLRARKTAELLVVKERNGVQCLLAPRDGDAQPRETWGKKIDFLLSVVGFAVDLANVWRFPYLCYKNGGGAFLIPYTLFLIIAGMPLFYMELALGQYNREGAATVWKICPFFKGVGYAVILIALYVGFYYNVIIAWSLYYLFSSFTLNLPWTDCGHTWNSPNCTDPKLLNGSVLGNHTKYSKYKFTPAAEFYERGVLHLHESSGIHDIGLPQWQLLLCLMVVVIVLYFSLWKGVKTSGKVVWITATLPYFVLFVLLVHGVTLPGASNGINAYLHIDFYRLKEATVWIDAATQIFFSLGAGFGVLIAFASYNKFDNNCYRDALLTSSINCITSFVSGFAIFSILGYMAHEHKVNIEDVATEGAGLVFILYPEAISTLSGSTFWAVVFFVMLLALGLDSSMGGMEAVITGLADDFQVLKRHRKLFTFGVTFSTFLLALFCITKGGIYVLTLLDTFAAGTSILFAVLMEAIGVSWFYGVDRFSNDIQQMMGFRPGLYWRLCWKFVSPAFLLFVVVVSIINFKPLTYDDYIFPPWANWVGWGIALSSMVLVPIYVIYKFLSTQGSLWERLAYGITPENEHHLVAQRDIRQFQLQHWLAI
# Sequence of CYP2D6 (P10635 whole entry): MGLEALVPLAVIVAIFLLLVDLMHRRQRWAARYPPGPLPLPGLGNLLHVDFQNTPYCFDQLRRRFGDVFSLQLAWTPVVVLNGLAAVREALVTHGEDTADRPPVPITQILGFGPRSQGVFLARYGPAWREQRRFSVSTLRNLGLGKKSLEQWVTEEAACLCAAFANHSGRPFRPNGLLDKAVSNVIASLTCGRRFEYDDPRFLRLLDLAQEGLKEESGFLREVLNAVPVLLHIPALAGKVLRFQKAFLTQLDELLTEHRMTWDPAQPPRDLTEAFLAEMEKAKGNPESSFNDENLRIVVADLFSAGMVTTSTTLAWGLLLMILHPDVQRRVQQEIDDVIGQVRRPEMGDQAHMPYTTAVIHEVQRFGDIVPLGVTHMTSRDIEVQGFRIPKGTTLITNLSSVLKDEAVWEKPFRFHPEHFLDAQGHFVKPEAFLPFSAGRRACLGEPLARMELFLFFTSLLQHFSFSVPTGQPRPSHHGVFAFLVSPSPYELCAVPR
# Sequence of CYP3A4 (P08684 whole entry): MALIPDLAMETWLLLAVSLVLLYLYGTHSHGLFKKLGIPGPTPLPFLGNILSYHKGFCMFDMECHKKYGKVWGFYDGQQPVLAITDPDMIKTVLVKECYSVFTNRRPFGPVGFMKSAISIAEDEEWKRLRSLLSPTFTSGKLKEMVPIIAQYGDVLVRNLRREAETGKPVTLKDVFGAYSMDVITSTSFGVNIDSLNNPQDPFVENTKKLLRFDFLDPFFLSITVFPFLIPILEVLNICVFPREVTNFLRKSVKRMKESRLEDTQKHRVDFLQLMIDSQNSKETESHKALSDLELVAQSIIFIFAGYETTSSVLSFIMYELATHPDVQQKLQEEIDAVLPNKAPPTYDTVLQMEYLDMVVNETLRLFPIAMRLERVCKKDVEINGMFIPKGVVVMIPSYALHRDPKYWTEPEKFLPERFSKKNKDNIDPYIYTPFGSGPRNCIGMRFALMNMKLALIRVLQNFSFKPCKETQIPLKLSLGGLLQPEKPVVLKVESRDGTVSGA
# Sequence of Voltage-gated inwardly rectifying potassium channel KCNH2 (Q12809 whole entry): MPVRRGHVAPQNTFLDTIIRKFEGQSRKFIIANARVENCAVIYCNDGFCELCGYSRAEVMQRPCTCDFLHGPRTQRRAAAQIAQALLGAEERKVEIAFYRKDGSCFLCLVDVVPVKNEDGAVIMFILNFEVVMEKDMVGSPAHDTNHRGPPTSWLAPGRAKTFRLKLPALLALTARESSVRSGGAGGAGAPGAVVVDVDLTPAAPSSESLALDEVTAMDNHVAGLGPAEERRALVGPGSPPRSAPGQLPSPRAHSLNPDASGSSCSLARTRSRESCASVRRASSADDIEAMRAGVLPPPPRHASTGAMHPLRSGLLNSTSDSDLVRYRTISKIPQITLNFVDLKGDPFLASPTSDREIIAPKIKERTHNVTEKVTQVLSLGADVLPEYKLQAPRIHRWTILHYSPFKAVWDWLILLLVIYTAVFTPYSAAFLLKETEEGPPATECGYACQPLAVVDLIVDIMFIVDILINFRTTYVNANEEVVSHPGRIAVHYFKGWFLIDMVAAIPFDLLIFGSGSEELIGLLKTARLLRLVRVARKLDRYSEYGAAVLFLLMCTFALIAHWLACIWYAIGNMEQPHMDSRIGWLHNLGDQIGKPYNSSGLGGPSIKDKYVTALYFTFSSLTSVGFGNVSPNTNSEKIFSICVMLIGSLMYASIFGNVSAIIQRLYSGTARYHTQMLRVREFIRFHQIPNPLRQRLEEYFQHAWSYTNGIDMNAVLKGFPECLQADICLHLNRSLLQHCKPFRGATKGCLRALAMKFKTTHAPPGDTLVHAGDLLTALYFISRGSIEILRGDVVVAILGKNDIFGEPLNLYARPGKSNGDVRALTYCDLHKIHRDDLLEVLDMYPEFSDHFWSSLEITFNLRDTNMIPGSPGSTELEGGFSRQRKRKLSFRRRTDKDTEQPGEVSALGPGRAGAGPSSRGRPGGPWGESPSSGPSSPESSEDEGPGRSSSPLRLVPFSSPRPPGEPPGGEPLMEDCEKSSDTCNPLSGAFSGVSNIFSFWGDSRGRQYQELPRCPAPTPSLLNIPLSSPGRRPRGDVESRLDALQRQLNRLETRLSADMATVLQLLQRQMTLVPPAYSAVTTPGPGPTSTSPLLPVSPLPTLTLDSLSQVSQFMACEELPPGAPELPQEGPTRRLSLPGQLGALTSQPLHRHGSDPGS
smiles,measurement,setting,value
c1ccc(OC(c2ccccc2)C2CNC2)cc1 (centres undefined),inhibition,[1],9.3%
same,inhibition,[2],18%
same,inhibition,[3],25%
Clc1ccc(C(Oc2ccccc2)C2CNC2)cc1Cl (centres undefined),inhibition,[1],58%
same,inhibition,[2],89%
same,inhibition,[3],16%
Fc1cc(C(Oc2ccccc2F)C2CNC2)ccc1Cl (centres undefined),inhibition,[1],29%
same,inhibition,[2],81%
same,inhibition,[3],41%
COC(c1ccccc1)C1CNC1 (centres undefined),inhibition,[1],2.2%
same,inhibition,[2],1.5%
same,inhibition,[3],3.3%
Fc1cc(C(Oc2ccccc2)C2CNC2)ccc1Cl (centres undefined),IC50,[4],21 nM
same,IC50,[5],142 nM
same,IC50,[6],148 nM
same,inhibition,[1],30%
same,inhibition,[2],76%
same,inhibition,[3],49%
CCOC(c1ccc(Cl)c(Cl)c1)C1CNC1 (centres undefined),inhibition,[1],30%
same,inhibition,[2],49%
same,inhibition,[3],28%
COc1ccc(C(CN(C)C)C2(O)CCCCC2)cc1 (centres undefined),Activity,Mus musculus [7],Active
Clc1ccc(C(OCc2ccccc2)C2CNC2)cc1Cl (centres undefined),inhibition,[1],12%
same,inhibition,[2],30%
same,inhibition,[3],12%
Clc1ccc(OC(c2ccc3ccccc3c2)C2CNC2)cc1Cl (centres undefined),IC50,[4],16 nM
same,IC50,[5],35 nM
same,"inhibition at 5 min, 10 µM",CYP3A4,41%
same,"inhibition at 5 min, 10 µM",CYP2D6,25%
same,IC50,[6],54 nM
same,inhibition,[1],68%
same,inhibition,[2],79%
same,inhibition,[3],28%
CNCCC(Oc1ccccc1OC)c1ccccc1 (centres undefined),inhibition,[1],9.8%
same,inhibition,[3],9.9%
Fc1ccc(C(OCCN2CCN(CCCc3ccccc3)CC2)c2ccc(F)cc2)cc1,inhibition,[2],-5.9%
same,inhibition,[3],1.9%
COC(c1ccc(Cl)c(Cl)c1)C1CNC1 (centres undefined),inhibition,[1],22%
same,inhibition,[2],47%
same,inhibition,[3],16%
OC(c1ccc(Cl)cc1)C1CNC1 (centres undefined),inhibition,[1],2.1%
same,inhibition,[2],3.5%
same,inhibition,[3],2%
CCCOC(c1ccc2ccccc2c1)C1CNC1.Cl (centres undefined),IC50,[4],12 nM
same,IC50,[5],6.8 nM
same,Stability,Liver microsomes,Stable
same,F,Rattus norvegicus [8],5.7%
same,MRT last,[9],0.9 h
same,Vz/F,Rattus norvegicus [10],4.8 L/kg
same,MRT last,[11],2.2 h
same,Vd/F,[12],249 L/kg
same,CL/F,[13],78.3 mL/min/kg
same,CL/F,[14],775 mL/min/kg
same,AUC,Rattus norvegicus [15],49.4 ng·h/mL
same,AUC,Rattus norvegicus [16],214.6 ng·h/mL
same,AUC,[17],211 ng·h/mL
same,AUC,[18],23.9 ng·h/mL
same,half-life,[19],42 min
same,half-life,[20],288 min
same,Cmax,[21],198 ng/mL
same,Tmax,[22],1 h
same,Cmax,[23],7.3 ng/mL
same,Kp,[24],0.86
same,IC50,[25],980 nM
same,IC50,[6],72 nM
same,inhibition,[1],48%
same,inhibition,[2],87%
same,inhibition,[3],77%
CCCOC(c1ccc(Cl)c(Cl)c1)C1CNC1 (centres undefined),IC50,[4],10 nM
same,IC50,[5],44 nM
same,IC50,[6],32 nM
same,inhibition,[1],74%
same,inhibition,[2],87%
same,inhibition,[3],39%
CCOC(c1ccccc1)C1CNC1 (centres undefined),inhibition,[1],3%
same,inhibition,[2],4.5%
same,inhibition,[3],4%
COC(c1ccc(Cl)cc1)C1CNC1 (centres undefined),inhibition,[1],2.6%
same,inhibition,[2],7.7%
same,inhibition,[3],3.9%
CCOC(c1ccc(Cl)cc1)C1CNC1 (centres undefined),inhibition,[1],7.3%
same,inhibition,[2],10%
same,inhibition,[3],4.6%
OC(c1ccccc1)C1CNC1 (centres undefined),inhibition,[1],3.9%
same,inhibition,[2],0.2%
same,inhibition,[3],1.7%
Cl.c1ccc(OC(c2ccc3ccccc3c2)C2CNC2)cc1 (centres undefined),IC50,[4],3.1 nM
same,IC50,[5],8.3 nM
same,Stability,Liver microsomes,Stable
same,Activity,Mus musculus [26],Dose-dependent effect
same,Activity,Mus musculus [7],Active
same,Activity,Mus musculus [27],Dose-dependent effect
same,F,Rattus norvegicus [8],5.8%
same,MRT last,[9],1.73 h
same,Vz/F,Rattus norvegicus [10],13.1 L/kg
same,MRT last,[11],2 h
same,Vd/F,[12],241 L/kg
same,CL/F,[13],107 mL/min/kg
same,CL/F,[14],812 mL/min/kg
same,AUC,Rattus norvegicus [15],41.7 ng·h/mL
same,AUC,Rattus norvegicus [16],159.7 ng·h/mL
same,AUC,[17],153 ng·h/mL
same,AUC,[18],17.9 ng·h/mL
same,half-life,[19],84 min
same,half-life,[20],198 min
same,Cmax,[21],112 ng/mL
same,Tmax,[22],1.3 h
same,Cmax,[23],5.6 ng/mL
same,Kp,[24],2.7
same,"inhibition at 5 min, 10 µM",CYP3A4,12%
same,"inhibition at 5 min, 10 µM",CYP2D6,16%
same,IC50,[6],35 nM
same,inhibition,[1],64%
same,inhibition,[2],90%
same,inhibition,[3],64%
c1ccc(COC(c2ccccc2)C2CNC2)cc1 (centres undefined),inhibition,[1],2%
same,inhibition,[2],9.4%
same,inhibition,[3],12%
Clc1ccc(C(OCc2ccccc2)C2CNC2)cc1 (centres undefined),inhibition,[1],5.7%
same,inhibition,[2],16%
same,inhibition,[3],12%
Clc1ccc(C(Oc2ccccc2)C2CNC2)cc1 (centres undefined),inhibition,[1],36%
same,inhibition,[2],68%
same,inhibition,[3],22%
